Here are results for 1 molecule from ChEMBL document CHEMBL4257503, “N-Acetyl-3-aminopyrazoles block the non-canonical NF-kB cascade by selectively inhibiting NIK” (Medchemcomm, 2018).

Series [1] deals with Dual specificity tyrosine-phosphorylation-regulated kinase 1A (Homo sapiens, UniProt Q13627). The series can be described thus: Inhibition of DYRK1A (unknown origin).
In series [2] the target is Mitogen-activated protein kinase kinase kinase 14 (Homo sapiens, UniProt Q99558). The series can be described thus: Inhibition of recombinant human full-length N-terminal GST-fused/His6-tagged NIK (M1 to P947 residues) expressed in Sf9 insect cells using AKDVDQGSLCTSFVGTLQY peptide as substrate measured after 60 mins by ADP-Glo kinase assay. Background: ADP-Glo turns the ADP formed in a reaction into a luminescent signal.

The target in series [3] is Mitogen-activated protein kinase kinase kinase kinase 2 (Homo sapiens, UniProt Q12851). The series can be described thus: Inhibition of MAP4K2 (unknown origin).
For series [4], the target named is Serine/threonine-protein kinase mTOR (Homo sapiens, UniProt P42345). The series can be described thus: Inhibition of mTOR (unknown origin).
The target in series [5] is Dual specificity mitogen-activated protein kinase kinase 1 (Homo sapiens, UniProt Q02750). Kind of series: Inhibition of wild-type MEK1 (unknown origin).
Series [6] concerns the target Mitogen-activated protein kinase 14 (Homo sapiens, UniProt Q16539). The series can be described thus: Inhibition of p38-alpha (unknown origin).
The target of series [7] is Hepatocyte growth factor receptor (Homo sapiens, UniProt P08581). The series can be described thus: Inhibition of wild-type MET (unknown origin).
The target of series [8] is Cyclin-Y/Cyclin-dependent kinase 16 (Homo sapiens, UniProt Q00536). Kind of series: Inhibition of PCTAIRE1/cyclinY (unknown origin). In kind it is protein-complex assay.
In series [9] the target is Epidermal growth factor receptor (Homo sapiens, UniProt P00533). Kind of series: Inhibition of wild-type EGFR (unknown origin).
Another series concerns the target Insulin receptor (Homo sapiens, UniProt P06213). The series can be described thus: Inhibition of INSR (unknown origin).
Series [10] can be described thus: Cytotoxicity against human SKBR3 cells assessed as cell viability at 100 uM after 6 hrs by CellTiter Glo luminescent assay relative to control. The series is classed as cell-based, SK-BR-3. The conditions noted are these: read-out: Activity. The essentials: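 Cells seeded at 5 x 10^3 per well and exposed for 6 h to the compound (10, 25, 50 or 100 µM) or to DMSO vehicle. Viability was read as intracellular ATP by CellTiter Glo luminescence.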
On the technique in general: ATP-based viability assays read luminescence as a measure of living cells.

Series [11] addresses Calcium/calmodulin-dependent protein kinase kinase 1 (Homo sapiens, UniProt Q8N5S9). The series can be described thus: Inhibition of CAMKK1 (unknown origin).
In series [12] the target is Serine/threonine-protein kinase TAO2 (Homo sapiens, UniProt Q9UL54). The series can be described thus: Inhibition of TAOK2 (unknown origin).
Series [13] deals with Maternal embryonic leucine zipper kinase (Homo sapiens, UniProt Q14680). Kind of series: Inhibition of MELK (unknown origin).
Chain of Maternal embryonic leucine zipper kinase (Q14680 whole entry): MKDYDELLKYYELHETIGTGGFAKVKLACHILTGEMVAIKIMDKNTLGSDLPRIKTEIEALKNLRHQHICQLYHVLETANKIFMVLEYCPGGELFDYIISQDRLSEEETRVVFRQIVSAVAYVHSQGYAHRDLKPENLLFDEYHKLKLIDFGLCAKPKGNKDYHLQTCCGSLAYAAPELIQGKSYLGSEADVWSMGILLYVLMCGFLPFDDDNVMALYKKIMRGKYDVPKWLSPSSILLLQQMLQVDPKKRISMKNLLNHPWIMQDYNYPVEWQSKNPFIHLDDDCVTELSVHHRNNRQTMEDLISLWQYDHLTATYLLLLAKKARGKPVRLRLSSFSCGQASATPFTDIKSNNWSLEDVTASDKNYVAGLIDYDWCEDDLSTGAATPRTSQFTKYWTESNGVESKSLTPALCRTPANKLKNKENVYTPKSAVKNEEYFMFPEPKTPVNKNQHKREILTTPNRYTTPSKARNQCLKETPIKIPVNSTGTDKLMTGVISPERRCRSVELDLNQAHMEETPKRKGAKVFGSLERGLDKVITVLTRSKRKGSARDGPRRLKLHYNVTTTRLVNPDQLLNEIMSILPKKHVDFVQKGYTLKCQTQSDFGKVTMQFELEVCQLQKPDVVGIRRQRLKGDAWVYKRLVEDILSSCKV

Chain of Dual specificity mitogen-activated protein kinase kinase 1 (Q02750 whole entry): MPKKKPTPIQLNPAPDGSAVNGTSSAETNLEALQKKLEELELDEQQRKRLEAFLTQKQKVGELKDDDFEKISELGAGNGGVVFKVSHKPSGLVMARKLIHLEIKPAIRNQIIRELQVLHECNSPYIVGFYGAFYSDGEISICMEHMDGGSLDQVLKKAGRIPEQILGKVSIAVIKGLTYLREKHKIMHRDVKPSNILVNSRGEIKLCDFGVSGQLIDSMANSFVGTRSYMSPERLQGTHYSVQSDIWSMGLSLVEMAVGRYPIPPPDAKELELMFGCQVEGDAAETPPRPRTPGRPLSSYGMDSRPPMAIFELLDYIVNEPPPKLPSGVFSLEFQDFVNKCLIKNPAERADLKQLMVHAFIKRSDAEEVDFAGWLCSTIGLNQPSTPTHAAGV
Chain of Mitogen-activated protein kinase kinase kinase kinase 2 (Q12851 whole entry): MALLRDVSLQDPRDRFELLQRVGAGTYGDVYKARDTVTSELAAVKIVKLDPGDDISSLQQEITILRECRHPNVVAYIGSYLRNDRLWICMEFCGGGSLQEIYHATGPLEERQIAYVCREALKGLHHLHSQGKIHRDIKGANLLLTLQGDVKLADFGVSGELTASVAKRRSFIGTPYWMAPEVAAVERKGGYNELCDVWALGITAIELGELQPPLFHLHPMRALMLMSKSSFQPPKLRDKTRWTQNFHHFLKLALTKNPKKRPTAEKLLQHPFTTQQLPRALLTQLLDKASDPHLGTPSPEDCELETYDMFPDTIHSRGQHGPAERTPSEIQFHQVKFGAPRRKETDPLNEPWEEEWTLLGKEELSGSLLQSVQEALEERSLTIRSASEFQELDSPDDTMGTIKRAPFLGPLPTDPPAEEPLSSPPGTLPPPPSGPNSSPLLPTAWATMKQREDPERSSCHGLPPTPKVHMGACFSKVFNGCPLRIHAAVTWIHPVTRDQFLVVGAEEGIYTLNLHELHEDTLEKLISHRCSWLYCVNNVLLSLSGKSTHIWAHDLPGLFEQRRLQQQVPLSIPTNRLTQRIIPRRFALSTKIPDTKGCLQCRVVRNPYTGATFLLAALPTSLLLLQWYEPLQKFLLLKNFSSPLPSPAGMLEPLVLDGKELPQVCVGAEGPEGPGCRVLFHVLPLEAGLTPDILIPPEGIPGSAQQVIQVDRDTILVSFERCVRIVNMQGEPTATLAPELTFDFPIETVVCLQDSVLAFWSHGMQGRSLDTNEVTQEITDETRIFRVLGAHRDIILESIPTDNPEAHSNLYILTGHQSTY
Chain of Serine/threonine-protein kinase TAO2 (Q9UL54 whole entry): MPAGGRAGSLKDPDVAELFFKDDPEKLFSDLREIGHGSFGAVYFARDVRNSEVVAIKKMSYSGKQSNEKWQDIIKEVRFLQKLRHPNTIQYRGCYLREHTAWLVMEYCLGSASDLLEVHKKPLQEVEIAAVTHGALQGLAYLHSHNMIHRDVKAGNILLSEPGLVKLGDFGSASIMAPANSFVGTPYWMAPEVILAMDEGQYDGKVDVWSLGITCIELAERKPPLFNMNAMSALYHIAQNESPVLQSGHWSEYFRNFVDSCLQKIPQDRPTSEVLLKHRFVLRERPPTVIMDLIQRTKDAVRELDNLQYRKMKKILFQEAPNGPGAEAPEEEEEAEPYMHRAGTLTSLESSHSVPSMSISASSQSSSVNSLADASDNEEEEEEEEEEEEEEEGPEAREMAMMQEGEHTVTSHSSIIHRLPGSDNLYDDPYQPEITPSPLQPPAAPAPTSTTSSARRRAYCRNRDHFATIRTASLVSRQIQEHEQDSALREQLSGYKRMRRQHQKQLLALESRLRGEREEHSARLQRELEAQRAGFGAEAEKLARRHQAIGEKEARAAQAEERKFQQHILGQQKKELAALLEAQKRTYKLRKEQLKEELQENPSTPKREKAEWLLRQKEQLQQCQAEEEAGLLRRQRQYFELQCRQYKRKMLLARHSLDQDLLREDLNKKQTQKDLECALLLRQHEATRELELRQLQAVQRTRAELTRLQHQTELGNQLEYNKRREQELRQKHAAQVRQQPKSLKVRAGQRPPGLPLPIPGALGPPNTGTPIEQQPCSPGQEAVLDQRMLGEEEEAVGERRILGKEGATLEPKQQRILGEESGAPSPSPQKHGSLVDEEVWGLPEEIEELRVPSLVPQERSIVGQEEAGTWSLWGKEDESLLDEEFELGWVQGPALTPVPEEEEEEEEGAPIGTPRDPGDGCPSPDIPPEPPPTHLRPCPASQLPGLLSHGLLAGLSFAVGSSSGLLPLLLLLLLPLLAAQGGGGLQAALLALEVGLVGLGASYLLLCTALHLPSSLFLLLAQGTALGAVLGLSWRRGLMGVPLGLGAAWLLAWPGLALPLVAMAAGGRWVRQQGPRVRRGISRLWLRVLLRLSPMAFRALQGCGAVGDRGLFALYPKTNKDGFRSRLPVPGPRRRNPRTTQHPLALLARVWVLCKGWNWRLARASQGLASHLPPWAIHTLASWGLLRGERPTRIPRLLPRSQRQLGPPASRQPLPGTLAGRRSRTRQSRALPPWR
Chain of Calcium/calmodulin-dependent protein kinase kinase 1 (Q8N5S9 whole entry): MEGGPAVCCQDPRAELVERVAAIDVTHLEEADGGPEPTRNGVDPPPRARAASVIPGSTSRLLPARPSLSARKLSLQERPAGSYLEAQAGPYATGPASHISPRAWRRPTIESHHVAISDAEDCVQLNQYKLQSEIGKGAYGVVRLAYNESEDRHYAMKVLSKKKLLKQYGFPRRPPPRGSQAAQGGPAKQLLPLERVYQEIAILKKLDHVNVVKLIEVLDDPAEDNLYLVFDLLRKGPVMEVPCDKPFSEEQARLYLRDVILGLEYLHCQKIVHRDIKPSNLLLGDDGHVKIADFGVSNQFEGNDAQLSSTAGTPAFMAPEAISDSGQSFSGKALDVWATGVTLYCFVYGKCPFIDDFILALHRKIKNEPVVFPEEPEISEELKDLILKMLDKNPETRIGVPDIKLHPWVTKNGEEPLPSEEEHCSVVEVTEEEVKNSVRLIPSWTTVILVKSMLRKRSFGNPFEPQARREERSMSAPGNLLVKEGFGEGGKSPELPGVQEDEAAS
Chain of Mitogen-activated protein kinase kinase kinase 14 (Q99558 whole entry, the tested form may be a part): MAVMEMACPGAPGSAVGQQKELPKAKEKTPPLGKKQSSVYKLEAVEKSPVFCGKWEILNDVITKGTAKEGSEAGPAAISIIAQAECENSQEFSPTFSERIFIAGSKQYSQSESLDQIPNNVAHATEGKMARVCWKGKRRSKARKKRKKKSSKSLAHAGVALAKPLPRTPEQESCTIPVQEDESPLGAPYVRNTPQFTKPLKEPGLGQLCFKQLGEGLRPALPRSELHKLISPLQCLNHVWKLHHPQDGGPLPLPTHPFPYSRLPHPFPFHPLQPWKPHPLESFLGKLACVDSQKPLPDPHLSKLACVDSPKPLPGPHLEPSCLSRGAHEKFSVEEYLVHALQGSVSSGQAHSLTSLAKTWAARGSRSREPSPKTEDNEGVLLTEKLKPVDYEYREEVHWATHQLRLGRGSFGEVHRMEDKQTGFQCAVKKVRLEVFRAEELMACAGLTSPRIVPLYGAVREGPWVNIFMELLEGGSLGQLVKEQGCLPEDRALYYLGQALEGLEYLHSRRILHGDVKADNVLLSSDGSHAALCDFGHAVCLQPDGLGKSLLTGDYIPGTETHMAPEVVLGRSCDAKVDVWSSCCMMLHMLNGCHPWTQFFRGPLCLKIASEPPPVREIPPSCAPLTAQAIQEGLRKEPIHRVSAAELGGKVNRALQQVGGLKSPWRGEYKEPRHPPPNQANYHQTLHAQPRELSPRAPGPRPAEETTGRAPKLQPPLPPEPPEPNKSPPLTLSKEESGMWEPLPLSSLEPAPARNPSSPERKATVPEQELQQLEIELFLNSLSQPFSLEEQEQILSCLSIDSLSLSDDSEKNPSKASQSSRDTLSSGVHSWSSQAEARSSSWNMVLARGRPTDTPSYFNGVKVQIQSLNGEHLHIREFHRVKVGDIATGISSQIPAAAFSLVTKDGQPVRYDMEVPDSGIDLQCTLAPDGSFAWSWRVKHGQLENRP
Chain of Mitogen-activated protein kinase 14 (Q16539 whole entry): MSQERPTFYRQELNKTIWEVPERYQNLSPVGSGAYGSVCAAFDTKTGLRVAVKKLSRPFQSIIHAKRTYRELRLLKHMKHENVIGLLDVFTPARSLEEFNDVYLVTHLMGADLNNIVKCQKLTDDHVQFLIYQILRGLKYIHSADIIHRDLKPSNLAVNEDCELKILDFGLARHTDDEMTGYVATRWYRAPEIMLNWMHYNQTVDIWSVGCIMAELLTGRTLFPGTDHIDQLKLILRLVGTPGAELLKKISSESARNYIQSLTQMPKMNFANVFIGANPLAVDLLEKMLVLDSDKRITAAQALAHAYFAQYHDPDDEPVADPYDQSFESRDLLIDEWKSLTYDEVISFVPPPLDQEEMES

What is called IC50 is the point on the concentration scale where inhibition reaches its midpoint. For the molecule `CC(=O)n1nc(C)c(-c2ccc(Cl)c(Cl)c2)c1N`, the IC50 is above 100 µM in series [1]; 8.4 µM in [2]; above 100 µM in series [3]; above 100 µM in [4]; above 100 µM in series [5]; above 100 µM in [6]. Besides, the IC50 (in [7]; in [8]; in series [9]; at Insulin receptor; in series [11]; in series [12]) was above 100 µM in each case. In series [13], this molecule returned an IC50 above 100 µM. Besides, the viability at 6 h, 100 µM in series [10] was at least 80%.
